Compound activity deposited in PubChem by several laboratories.
Dynein transport = blocks dynein driven cargo transport along microtubules; 3617.4 mouse cells, GR-EGFP nuclear translocation imaging; test concentration mostly 20 µM; stimulated with dexamethasone, 1 µM; hits give low values; z-score, hits read low; hit rate 0.47% among 220,000; AID 1381;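 active means plate z-score of nuclear minus cytoplasmic receptor signal below a set negative limit, without overly bright fluorescence or cell loss, cut at about -3.5 in these data, passing the limit was not always enough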;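 further: z-score of nuclear minus cytoplasmic ring GR-EGFP intensity difference per well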
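Medium: Induction medium lacking tetracycline, stripped serum | Probe or stimulus: 1.0 µM final dexamethasone stimulus | Schedule: 48 h induction, then 1 h compound, then 30 min agonist, 37 °C | Signal: Automated 10x imaging of fixed Hoechst-stained cells | Evaluation: Per-cell GR-EGFP intensity, nucleus versus surrounding cytoplasmic ring, well-averaged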
B2AR ag = activates human beta-2 adrenergic receptor causing internalization; P07550; Am2.2-beta2AR cells, FAP receptor internalization, flow cytometry; response, % (no concentration beside the values); hit rate 0.43% among 340,000; AID 504454;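 active means response above a set limit, near 3 SD of response in nonfluorescent compounds, cut at about 42% in these data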
TLR4-MyD88 BLA = blocks binding of human TLR4 to MyD88. O00206+Q99836. HeLa CL3-4 TLR4/MyD88 BLA complementation, FRET ratio. inhibition, % at 8.4 µM. hit rate 0.18% among 200,000. AID 861; in the data active means inhibition above about 25%;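 further: 0% = vehicle and 100% = reference inhibitor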
NOD2 RIPK2 PPI = inhibitors of human NOD2-RIPK2 interaction. CHO BLA complementation NOD2-RIPK2, CCF4 ratio. O43353. hit rate 0.38% among 360,000. AID 624267. inhibition, % at 4.98 µM; in the data active means inhibition above about 21%;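 further: 0% = vehicle only and 100% = reference blocker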
Target sequence (O43353 whole entry, looked up): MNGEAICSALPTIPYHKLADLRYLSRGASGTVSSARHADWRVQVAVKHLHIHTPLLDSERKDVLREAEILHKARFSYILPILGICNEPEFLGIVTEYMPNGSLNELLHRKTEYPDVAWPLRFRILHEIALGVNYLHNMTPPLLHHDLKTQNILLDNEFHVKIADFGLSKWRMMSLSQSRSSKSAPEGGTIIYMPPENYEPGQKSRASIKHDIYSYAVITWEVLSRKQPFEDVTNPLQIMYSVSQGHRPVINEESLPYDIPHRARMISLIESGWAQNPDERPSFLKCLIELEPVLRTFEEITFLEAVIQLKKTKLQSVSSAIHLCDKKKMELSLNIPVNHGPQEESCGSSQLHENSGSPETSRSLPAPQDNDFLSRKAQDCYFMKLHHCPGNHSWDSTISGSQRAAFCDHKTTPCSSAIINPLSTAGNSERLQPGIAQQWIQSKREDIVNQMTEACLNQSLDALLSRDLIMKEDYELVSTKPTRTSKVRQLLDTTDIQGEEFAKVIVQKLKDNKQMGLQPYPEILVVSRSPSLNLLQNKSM
ABHD5-PLIN5 inh = ABHD5-PLIN5 protein interaction inhibition; Q00G26+Q8WTS1; Split G. princeps luciferase complementation, luminescence, 4 h; inhibition, % at 4 µM; hit rate 0.78% among 360,000;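 active means inhibition above the mean inhibition across every tested compound plus 3 SD, cut at about 22% in these data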;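 further: 0% = DMSO only wells and the 100% control is not disclosed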
TLR9-MyD88 inh = blocks human TLR9 binding to MyD88; CHO BLA complementation TLR9-MyD88, CCF4 FRET ratio; inhibition, % at 4.98 µM; hit rate 0.21% among 340,000;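 active means inhibition above the mean over all tested compounds plus 3 SD, cut at about 21% in these data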;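 further: 0% = DMSO only wells and 100% = clavulanate BLA inhibitor control wells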
Beta2AR ag CP1 = human beta-2 adrenergic receptor agonism, cherry pick. shares compounds with B2AR ag. Am2.2-beta2AR cells, FAP surface receptor, flow cytometry; hits give low values. percent response (surface receptor), % at 10 µM. hit rate 25% among 1,100. AID 540358;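 active means surface receptor percent response at or below 58%, roughly 3 SD from nonfluorescent compounds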
B2AR FAP counter = flagged in Am2.2 fluorescence counterscreen for beta-2AR agonists | 1,100 tested, under 10 active | shares compounds with B2AR ag | calls only at 10 µM | Am2.2 cells, FAP fluorogen flow cytometry; hits give low values | AID 588765;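 active means percent response below a set limit in fluorescence channel 1 and below 50% in channel 8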
* marks the source's active call; other numbers are inactive results; i = inactive; / = no result shown. Compounds with a hit are over-represented: about 1.6% of the library has one in this group of screens.

SMILES	Dynein transport	B2AR ag	TLR4-MyD88 BLA	NOD2 RIPK2 PPI	ABHD5-PLIN5 inh	TLR9-MyD88 inh	Beta2AR ag CP1	B2AR FAP counter
O=C(O)c1ccc(-c2nn3c(=O)cc(N4CCNCC4)nc3s2)cc1	/	/	/	2.0	-2.1	/	/	/
OC(c1cc(C(F)(F)F)nc2c(C(F)(F)F)cccc12)C1CCCCN1 (configuration not stated)	/	35.7	/	13.1	4.0	0.5	98.8	i
Cc1cccc(NC(=O)CN2C(=O)N/C(=C\c3ccc(-c4cccc(C(=O)O)c4)o3)C2=O)c1	-0.0707	7.7	/	0.6	7.9	0.0	/	/
CC(=O)Cn1cnc2c(cnn2-c2ccc(F)cc2)c1=O	/	/	/	7.2	9.8	3.7	/	/
CC(C)c1ccc(OCC(=O)Nc2ccc3oc(=O)ccc3c2)cc1	/	1.2	/	-9.0	0.3	-11.3	/	/
Cc1ccc(OCc2cc(C(=O)N(C)C3CCCc4ccccc43)no2)cc1C (configuration not stated)	/	/	/	1.6	-2.9	-3.5	/	/
Cc1cc(CN(C)C(=O)CC2C(=O)NCCN2Cc2ccc(-c3ccccc3)cc2)on1 (configuration not stated)	/	46.1*	/	-11.3	1.3	-7.8	90.2	i
COc1cc(-c2nc3ccccn3c2NCC2CCCO2)ccc1O (configuration not stated)	-0.606	-16.4	-4.3	-4.2	4.1	8.0	/	/
CCOc1cc(-c2nc3ccccn3c2NCC2CCCO2)ccc1O (configuration not stated)	1.81	20.2	-8.9	0.5	2.3	-4.3	29.8*	i
CCOc1cc(/C=C2\C(=O)N(c3cccc(C(F)(F)F)c3)C(=O)c3ccccc32)ccc1O	-1.16	20.1	13.9	-3.1	-5.7	10.6	/	/
NC(=S)N/N=C/c1ccccc1OC(=O)c1cc2ccccc2oc1=O	/	0.2	/	2.9	4.2	6.5	101.6	i
COC(=O)c1ccc(/C=C/C(=O)c2ccc(OC)cc2)cc1	-0.98	16.0	-16.6	0.5	8.2	2.8	/	/
C=CCCN(Cc1ccccc1)S(=O)(=O)c1cc(Br)ccc1Br	/	4.5	/	-2.0	-3.2	-5.4	/	/
OC(CNCC1CCCO1)Cn1c2ccccc2c2ccccc21 (configuration not stated)	0.955	2.9	-5.9	-0.8	6.9	-11.3	/	/
COc1ccc(-n2nc3c(N4CCC(C(=O)NCc5cccc(C)c5)CC4)nnc(C)c3c2C)cc1	/	92.4*	/	13.2	9.1	6.2	27.2*	i
Cc1cc(N2CCN(C)CC2)ccc1NC(=O)c1cccc(S(=O)(=O)N2CCc3ccccc3C2)c1	-0.294	42.0*	-12.5	-4.1	16.0	-7.0	82.5	i
N#Cc1cc(-c2ccccc2)nnc1Oc1ccccc1Cl	-0.0232	57.2*	-9.1	5.2	-2.9	2.3	18.5*	i
COc1ccc(Cc2c(-c3ccco3)nc3c(C)cc(Br)cn23)c(C)c1	/	/	/	-1.8	5.4	/	/	/
COc1cc(C2/C(=C(\O)c3ccc4c(c3)OCCO4)C(=O)C(=O)N2Cc2ccco2)ccc1O (configuration not stated)	/	3.8	/	-1.1	0.5	-5.1	/	/
CCc1nc2c(OCC(=O)C(C)(C)C)cccn2c1N(C)C(=O)c1ccco1	/	/	/	-6.0	0.4	/	/	/
COc1cccc(CNC(=O)C2CCN(S(=O)(=O)c3ccc4c(c3)CC(C)N4C(C)=O)CC2)c1 (configuration not stated)	/	4.5	/	-15.1	3.6	4.0	/	/
CC(C)Nc1ccc(Nc2ccnc3cc4ccccc4cc23)cc1	-3.24	80.5*	/	7.0	10.3	-2.7	112.8	i
COc1ccc(-c2onc(C)c2-c2ccc(C(=O)OC(C)C)o2)c(O)c1	0.27	3.6	-2.2	-5.2	-13.2	-1.2	117.6	i
CC(C)C[C@@H](CN=[N+]=[N-])N1CCN(Cc2ccccc2)CCC1=O	/	-12.3	/	-0.6	-3.0	-0.4	/	/
COc1ccc(C(=O)NCC23C=CC(O2)C2C(=O)N(Cc4ccccc4)C(=O)C23)cc1 (configuration not stated)	-0.321	-10.6	-9.7	3.0	4.6	0.1	/	/
SMILES	Dynein transport	B2AR ag	TLR4-MyD88 BLA	NOD2 RIPK2 PPI	ABHD5-PLIN5 inh	TLR9-MyD88 inh	Beta2AR ag CP1	B2AR FAP counter
Cn1c(=O)c2cc(NC(=O)NCCc3cccs3)ccc2n1C/C=C/c1ccccc1	/	/	/	-3.8	4.7	/	/	/
CC(=O)OC[C@@H]1CN(Cc2cccc(C(F)(F)F)c2)C[C@H](n2cnc3c(NCc4ccco4)ncnc32)O1	/	/	/	-3.3	5.4	/	/	/
CC(=O)Nc1ccc(S(=O)(=O)N(Cc2cccnc2)Cc2cc3ccccc3[nH]c2=O)cc1	/	73.9*	/	-4.8	7.2	6.2	28.7*	i
Cc1ccc(CNc2nc(-c3cccnc3)nc3ccccc23)cc1	/	-15.8	/	2.4	5.7	-4.1	154.1	i
COC(=O)c1cc(NC(=O)Cn2c(=O)oc3ccccc32)cc(C(=O)OC)c1	/	70.6*	/	-6.6	3.5	-4.8	122.5	i
CC(=O)OCC1=C(C(=O)O)N2C(=O)[C@@H](NC(=O)Cc3ccccc3)[C@H]2SC1	/	1.4	/	-3.3	20.8	-8.2	/	/
CCS(=O)(=O)c1ncc(Cl)c(C(=O)Nc2ccc(S(=O)(=O)N3CCCC(C)C3)cc2)n1 (configuration not stated)	/	46.7*	/	13.5	13.3	1.8	69.0	i
COC(=O)C1=C(C)N(Cc2ccccc2)C(=NCCc2cccnc2)N[C@H]1c1ccc(Br)cc1	/	47.2*	/	11.5	15.1	2.1	84.6	i
OC(CNCCc1ccccc1)c1ccccc1 (configuration not stated)	-0.141	7.2	-2.3	4.2	5.5	-8.2	105.4	i
Cc1cccc(/C=N/NC(=O)c2cc(-c3cccnc3)nc3ccccc23)c1	0.076	-6.4	-7.3	9.8	-3.1	2.0	/	/
O=C(/C=C/c1ccccc1)CC(=O)c1ccccc1O	-2.4	3.1	-9.6	0.1	7.0	8.0	/	/
CN(C)c1ccc(-c2nnn(CC(=O)Nc3ccccc3N3CCOCC3)n2)cc1	-1.38	-14.0	7.4	4.8	0.1	3.4	105.2	i
COc1ccc(-c2c(C#Cc3ccsc3)c3cc(-c4ccc5c(c4)OCO5)ccc3n2C)cc1	/	-0.3	/	-1.5	-1.8	8.4	/	/
CC12CCC(O)CC1=CCC1C2CCC2(C)C(c3ccn[nH]3)CCC12 (configuration not stated)	/	44.1*	/	-0.5	0.3	-1.9	67.0	i
NS(=O)(=O)c1ccc(CNc2nc(-c3cccnc3)nc3ccccc23)cc1	/	11.8	/	2.0	0.8	3.8	141.0	i
